Results taken from ChEMBL document CHEMBL1128306, “Design, synthesis, and evaluation of A/C/D-ring analogs of the fungal metabolite K-76 as potential complement inhibitors” (J Med Chem, 1995).
pIC50: −log10 of the molar value.

Assays:
[1] = Inhibitory activity against hemolysis of antibody-sensitized sheep erythrocytes using human serum as complementary source in multiple assay; type: functional
In short: (§1)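 Antibody-sensitized sheep erythrocytes were exposed to compounds and to human serum in 0.1 M HEPES, 0.15 N NaCl, pH 7.4. Serum dilution was pre-set to lyse 80–90% of cells. Incubation 60 min at 37 °C, then centrifugation and supernatant A410 for hemoglobin release. Triplicate controls without serum were subtracted. Inhibition is relative to the no-compound sample.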

[2] = Inhibitory activity against C5a production by activated human serum complement; type: functional
In short: (§2)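 Human serum aliquots (400 μL) equilibrated at 37 °C with varying compound concentrations in 0.1 M Hepes, 0.15 N NaCl, pH 7.4. Complement activated with heat-aggregated IgG at 14 mg/mL, 10 min at 37 °C. C3a[desArg] and C5a[desArg] were measured by radioimmunoassay. Triplicates were averaged. Fractional inhibition is relative to the no-compound sample and the background without aggregated IgG.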

[3] = Inhibitory activity against hemolysis (complement-mediated erythrocyte lysis) of antibody-sensitized sheep erythrocytes using human serum as complementary source; type: functional; in short: as §1
Homo sapiens [4] = species: Homo sapiens; experiment: Inhibitory activity against mitogen-stimulated PBL proliferation; type: functional
T-cell = experiment: Inhibitory activity against lectin-stimulated T cell proliferation; type: functional, cell-based
[5] = (§3) Compound was tested to inhibit the production of C5a relative to C3a; type: functional, Homo sapiens; in short: as §2
[6] = as §3; type: functional, Homo sapiens; in short: as §2; remark: listed apart in the source
Homo sapiens [7] = species: Homo sapiens; experiment: Inhibitory activity against mitogen-stimulated PBL proliferation; Range 1.7-2.8 mM; type: functional

SMILES | pIC50 [1] | pIC50 [2] | pIC50 ([3]; read-out: IC50) | pIC50 (Homo sapiens [4]) | inhibition (T-cell) | pIC50 [5] | pIC50 [6] | pIC50 (Homo sapiens [7]) | IC50 [3]
C[C@@H]1CCC2C(C)(C)[C@H](O)[C@H](O)C[C@]2(C)[C@@]12Cc1c(O)cc(C(=O)O)c(C=O)c1O2 (stereo not given in full) | 3.24 | 2.52 | 3.52 | 3.30 | Inhibit |  |  |  | 
COc1ccc(C(=O)O)c2c1CC(C)(C1CC=C(C)CC1)O2 (stereo not given) |  |  |  |  |  | 2.22 | 2.10 | > 2.55 | 
CC1=CCC(C2(C)Cc3c(O)ccc(C(=O)O)c3O2)CC1 (stereo not given) |  |  |  |  |  |  |  | > 2.55 | Less Effective
